# Active and inactive are the calls of the source. The rule behind the calls is not given here.
# Legend:
# [1] = target: T1, Muscarinic acetylcholine receptor M2 (Homo sapiens, UniProt P08172); assay: Binding affinity to human muscarinic acetylcholine receptor M2 expressed in CHOK9 cell homogenate after 2 hrs by liquid scintillation counting assay; settings: read-out: Kd(app)
# T1 sequence (P08172 whole entry): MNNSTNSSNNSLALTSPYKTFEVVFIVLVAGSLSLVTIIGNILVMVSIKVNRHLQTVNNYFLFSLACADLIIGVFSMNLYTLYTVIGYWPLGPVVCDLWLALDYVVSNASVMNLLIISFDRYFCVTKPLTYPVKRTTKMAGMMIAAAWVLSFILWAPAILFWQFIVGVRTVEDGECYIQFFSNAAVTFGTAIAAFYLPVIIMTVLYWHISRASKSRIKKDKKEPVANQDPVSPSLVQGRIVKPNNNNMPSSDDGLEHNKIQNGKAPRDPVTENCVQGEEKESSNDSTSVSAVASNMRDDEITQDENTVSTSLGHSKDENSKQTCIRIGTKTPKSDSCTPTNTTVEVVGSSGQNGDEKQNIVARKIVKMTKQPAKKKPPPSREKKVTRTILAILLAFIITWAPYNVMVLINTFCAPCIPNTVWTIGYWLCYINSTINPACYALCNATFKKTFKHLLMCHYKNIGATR
# Procedure, shortened: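 CHO-hM2 cell homogenates (25–30 μg protein/well) in L15 medium with 1% BSA, 23 ± 1 °C, 2 h with tritiated dimeric radioligand. Competition used 0.5 nM radioligand; additional 0.4, 1, 2 and 4 nM in W84 experiments. […] Four-parameter logistic fits; at least three experiments in triplicate.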
# [2] = target: T1, Muscarinic acetylcholine receptor M2; assay: Binding affinity to human muscarinic acetylcholine receptor M2 expressed in CHOK9 cell suspension after 2 hrs by liquid scintillation counting assay; settings: read-out: Kd(app)
# [3] = target: T2, Muscarinic acetylcholine receptor M4 (Homo sapiens, UniProt P08173); assay: Binding affinity to human muscarinic acetylcholine receptor M4 expressed in CHOK9 cells after 2 hrs by liquid scintillation counting assay; format: cell-based
# T2 sequence (P08173 whole entry): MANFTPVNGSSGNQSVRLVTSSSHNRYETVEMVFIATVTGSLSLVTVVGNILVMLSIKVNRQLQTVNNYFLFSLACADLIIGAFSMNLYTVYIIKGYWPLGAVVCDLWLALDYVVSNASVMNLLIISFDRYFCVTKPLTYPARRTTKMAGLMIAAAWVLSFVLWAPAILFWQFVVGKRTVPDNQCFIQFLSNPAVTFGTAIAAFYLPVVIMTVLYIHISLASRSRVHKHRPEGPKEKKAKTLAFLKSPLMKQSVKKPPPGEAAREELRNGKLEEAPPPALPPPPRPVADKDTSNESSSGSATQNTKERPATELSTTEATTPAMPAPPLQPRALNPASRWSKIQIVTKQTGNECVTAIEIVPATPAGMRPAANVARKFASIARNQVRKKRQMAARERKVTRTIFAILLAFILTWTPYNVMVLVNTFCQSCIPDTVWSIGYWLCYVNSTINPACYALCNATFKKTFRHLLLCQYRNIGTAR
# [4] = target: T1, Muscarinic acetylcholine receptor M2; assay: Displacement of [3H]NMS from human muscarinic acetylcholine receptor M2 expressed in CHOK9 cells after 3 hrs by liquid scintillation counting assay; format: cell-based
# [5] = target: T1, Muscarinic acetylcholine receptor M2; assay: (§1) Binding affinity to human muscarinic acetylcholine receptor M2 expressed in live adherent CHOK9 cells after 2 hrs by liquid scintillation counting assay; format: cell-based
# Procedure, shortened: (§2)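 Live adherent CHO-hM2 cells in L15 medium with 1% BSA, 23 ± 1 °C, 2 h incubation. Competition at 2 nM radioligand; additional 4, 8, 15 and 30 nM in W84 experiments. […] Saturation data fitted one-site; competition by four-parameter logistic fits; at least three experiments in triplicate.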
# [6] = target: T1, Muscarinic acetylcholine receptor M2; assay: Ratio of binding affinity to human muscarinic acetylcholine receptor M2 expressed in CHOK9 cells assessed as dissociation rate constant to binding affinity to human muscarinic acetylcholine receptor M2 expressed in CHOK9 cells assessed as association rate constant; format: cell-based
# [7] = target: T1, Muscarinic acetylcholine receptor M2; assay: Binding affinity to human muscarinic acetylcholine receptor M2 expressed in live adherent CHOK9 cells assessed as saturation binding after 2 hrs by liquid scintillation counting assay
# [8] = target: T1, Muscarinic acetylcholine receptor M2; assay: Displacement of [3H]UR-AP060 from human muscarinic acetylcholine receptor M2 expressed in CHOK9 cell homogenate after 3 hrs by liquid scintillation counting assay
# [9] = target: T1, Muscarinic acetylcholine receptor M2; assay: Displacement of [3H]UNSW-MK259 from human muscarinic acetylcholine receptor M2 expressed in CHOK9 cells after 3 hrs by liquid scintillation counting assay; format: cell-based
# [10] = target: T1, Muscarinic acetylcholine receptor M2; assay: Displacement of [3H]NMS from human muscarinic acetylcholine receptor M2
# Procedure, shortened: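 Competition binding at intact adherent CHO-K9 cells stably expressing human M2R. Cells were incubated with [3H]NMS 0.2 nM (final) and competitor for 3 h at 23 ± 1 °C in Leibovitz L-15 medium with 1% BSA. […] Curves were fitted by four-parameter logistic fits. Replicates: 3 to 9 independent experiments, each in triplicate.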
# [11] = target: T1, Muscarinic acetylcholine receptor M2; assay: Displacement of [3H]NMS from human muscarinic acetylcholine receptor M2 expressed in CHO cells after 2 hrs; format: cell-based
# [12] = target: T1, Muscarinic acetylcholine receptor M2; assay: Displacement of [3H]Dimethyl-W84 from human muscarinic acetylcholine receptor M2 expressed in CHO cells after 2 hrs; format: cell-based
# [13] = target: T1, Muscarinic acetylcholine receptor M2; assay: (§3) Competitive antagonist activity at human muscarinic acetylcholine receptor M2 expressed in HEK293 cells coexpressing HA tagged Galpha-protein qi5 assessed as inhibition of 10 uM carbachol-induced IP1 accumulation preincubated for 30 mins followed by carbachol addition measured after 1 hr by HTRF assay; format: functional, cell-based
# Procedure, shortened: (§4)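 HEK-293 transiently cotransfected with human M2R and Gαqi5-HA. Cells preincubated 30 min with antagonist, then carbachol added (final 0.1, 0.3, 1 or 10 μM), 1 h at 37 °C. IP1 detected by HTRF (620/670 nm emission, 330 nm excitation). At least four independent experiments, each in duplicate.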
# [14] = target: T3, Muscarinic acetylcholine receptor M2 (Homo sapiens) (UniProt P08172); assay: as §3; format: functional, cell-based; procedure, shortened: as §4
# T3 sequence (whole entry): T1 sequence (P08172 whole entry)
# [15] = target: T3, Muscarinic acetylcholine receptor M2 (Homo sapiens); assay: Binding affinity to human muscarinic acetylcholine receptor M2 expressed in live adherent CHOK9 cells at Kd in presence of 500-fold excess atropine after 2 hrs by liquid scintillation counting assay relative to control; format: cell-based; settings: tested as the 3H-labelled form; procedure, shortened: as §2
# [16] = target: T1, Muscarinic acetylcholine receptor M2; assay: as §3, with “0.1” for “10”; format: functional, cell-based; procedure, shortened: as §4
# [17] = target: T3, Muscarinic acetylcholine receptor M2 (Homo sapiens); assay: as §3, with “0.1” for “10”; format: functional, cell-based; procedure, shortened: as §4
# [18] = target: T3, Muscarinic acetylcholine receptor M2 (Homo sapiens); assay: Binding affinity to human muscarinic acetylcholine receptor M2 expressed in CHOK9 cells assessed as dissociation rate constant after 105 mins by liquid scintillation counting assay; format: cell-based; settings: tested as the 3H-labelled form
# [19] = target: T1, Muscarinic acetylcholine receptor M2; assay: as §3, with “1” for “10”; format: functional, cell-based; procedure, shortened: as §4
# [20] = target: T3, Muscarinic acetylcholine receptor M2 (Homo sapiens); assay: as §3, with “1” for “10”; format: functional, cell-based; procedure, shortened: as §4
# [21] = target: T3, Muscarinic acetylcholine receptor M2 (Homo sapiens); assay: Binding affinity to human muscarinic acetylcholine receptor M2 expressed in CHOK9 cells assessed as association rate constant incubated up to 140 mins by liquid scintillation counting assay; format: cell-based; settings: tested as the 3H-labelled form
# [22] = target: T3, Muscarinic acetylcholine receptor M2 (Homo sapiens); assay: Binding affinity to human muscarinic acetylcholine receptor M2 expressed in CHOK9 cells assessed as dissociation half life after 105 mins by liquid scintillation counting assay; format: cell-based; settings: tested as the 3H-labelled form
# [23] = target: T3, Muscarinic acetylcholine receptor M2 (Homo sapiens); assay: Antagonist activity at human muscarinic acetylcholine receptor M2 expressed in HEK293 cells coexpressing HA tagged Galpha-protein qi5 assessed as inhibition of 0.3 uM carbachol-induced IP1 accumulation preincubated for 30 mins followed by carbachol addition measured after 1 hr by HTRF assay; format: functional, cell-based; procedure, shortened: as §4
# [24] = target: T3, Muscarinic acetylcholine receptor M2 (Homo sapiens); assay: as §1; format: cell-based; settings: tested as the 3H-labelled form; procedure, shortened: as §2
# [25] = target: T3, Muscarinic acetylcholine receptor M2 (Homo sapiens); assay: Agonist activity at human muscarinic acetylcholine receptor M2 expressed in HEK293 cells coexpressing HA tagged Galpha-protein qi5 assessed as induction of IP1 accumulation measured after 1 hr by HTRF assay; format: functional, cell-based
# Procedure, shortened: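 HEK-293 transiently cotransfected with human M2R and Gαqi5-HA, seeded 24 h before assay (10000 cells/well). Compounds in stimulation buffer (1 pM–100 μM final) 1 h at 37 °C; IP1 read by HTRF (620/670 nm, excitation 330 nm) after 60 min with detection reagents at rt. Duplicate, three experiments, carbachol as reference.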
# [26] = Chemical stability of the compound in PBS buffer at pH 7.4 after 48 hrs by HPLC analysis; format: physicochemical; settings: pH 7.4, 48 h
# Procedure, shortened: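 Compound at 100 μM final (from 10 mM stock) in PBS pH 7.4 at 22 ± 1 °C; samples taken at 0, 24 and 48 h, mixed with acetonitrile/1% aq TFA 2:8, analysed by RP-HPLC at 220 nm.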
compound,measurement,setting,value
O=C(O)C(F)(F)F.O=C(O)C(F)(F)F.O=C(O)C(F)(F)F.O=C(O)C(F)(F)F.[3H]CC([3H])C(=O)NCc1cc(C(=O)NCCNC(=O)CCc2cn(CCCCC3CCN(CC(=O)N4c5ccccc5NC(=O)c5ccccc54)CC3)cn2)cc(C(=O)NCCNC(=O)CCc2cn(CCCCC3CCN(CC(=O)N4c5ccccc5NC(=O)c5ccccc54)CC3)cn2)c1 (stereo not drawn),Kd,[1],0.22 to 0.24 nM
same,Kd,[2],0.31 nM
same,Kd,[3],0.67 nM
same,Ki,[4]; read-out: Ki,0.41 nM
same,Kd,[5],0.91 nM
same,Kd,[6],0.2 nM
same,Kd,[7],0.31 nM
O=C1CCCN1CC#CCN1CCCC1 [OXOTREMORINE],Ki,[8],10000 nM
same,Ki,[9],148 nM
same,Ki,[10],251 to 10000 nM
[3H]CC([3H])C(=O)NCCNC(=O)CCc1cn(CCCCC2CCN(CC(=O)N3c4ccccc4NC(=O)c4ccccc43)CC2)cn1 (stereo not drawn),Ki,[4]; read-out: Ki,0.76 nM
same,Kd,[5],0.87 nM
same,Kd,[6],0.7 nM
same,Kd,[7],0.87 nM
C[N+](C)(CCCCCC[N+](C)(C)CCCN1C(=O)c2ccccc2C1=O)CCCN1C(=O)c2ccccc2C1=O,Ki,[11],31.6 nM
same,Ki,[8],1070 nM
same,Kb,[8]; read-out: pA2 (converted),263 nM
same,Ki,[9],39.8 nM
same,Kb,[9]; read-out: pA2 (converted),155 nM
same,Ki,[12],31.6 nM
CCC(=O)NCCNC(=O)CCc1cn(CCCCC2CCN(CC(=O)N3c4ccccc4NC(=O)c4ccccc43)CC2)cn1,IC50,[13],355 nM
same,inhibition,[14],Dose-dependent effect
same,Activity,[15],< 5%
same,IC50,[16],33.9 nM
same,inhibition,[17],Dose-dependent effect
same,K,[18],0.0091 min⁻¹
same,IC50,[19],85.1 nM
same,inhibition,[20],Dose-dependent effect
same,K,[21],217000 M⁻¹ s⁻¹
same,Ki,[8],10.2 nM
same,Ki,[9],1.1 nM
same,T1/2,[22],1.18 h
same,inhibition,[23],Dose-dependent effect
same,pKb,[23],7.53
same,Ki,[4]; read-out: pKi (converted),0.759 nM
same,Bmax (disintegrations/minute),[24],780
same,Activity,[25],inactive
same,Stability,[26],Stable

# Source: ChEMBL document CHEMBL4049434, “Radiolabeled Dibenzodiazepinone-Type Antagonists Give Evidence of Dualsteric Binding at the M2 Muscarinic Acetylcholine Receptor” (J Med Chem, 2017)
